Molecules are shown by their SMILES.

The values below come from ChEMBL document CHEMBL3259516, “Structure-based design and synthesis of bicyclic fused-pyridines as MEK inhibitors” (Bioorg Med Chem Lett, 2014).

In data set [1] the target is T1, Dual specificity mitogen-activated protein kinase kinase 1 (Homo sapiens, UniProt Q02750). Put plainly: Inhibition of MEK1 (unknown origin).
Data set [2] deals with T1, Dual specificity mitogen-activated protein kinase kinase 1. Put plainly: Inhibition of MEK1 in human COLO205 cells. It is filed as cell-based, COLO 205.
Data set [3] is described as follows: Plasma protein binding in human. It is filed as ADME, cell-free. Conditions: read-out: PPB (converted); call rule not given here.
Data set [4] in a line: Clearance in rat liver microsomes. Type of data set: ADME. The settings on record: read-out: CLH. (In general: Liver microsomes are a subcellular fraction often used to study metabolism.)
Data set [5] is described as follows: Clearance in human liver microsomes. Type of data set: ADME. Conditions: read-out: CLH.
Data set [6] in a line: Inhibition of CYP450 (unknown origin) up to 50 uM. Type of data set: ADME. The settings on record: human.
Data set [7] in a line: Cmax in rat at 5 mg/kg, po. It is filed as ADME, organism-based. The arrangement: dose 5 mg/kg, route oral. Conditions: in vivo.
Data set [8] in a line: AUC in rat at 5 mg/kg, po. It is filed as ADME, organism-based. Set-up: dose 5 mg/kg, route oral. Conditions: plasma.
Data set [9] is described as follows: Half life in rat at 5 mg/kg, po. Type of data set: ADME, organism-based. Set-up: dose 5 mg/kg, route oral. The settings on record: in vivo.
The nature of data set [10]: Cmax in beagle dog at 1 mg/kg, po. It is filed as ADME, organism-based, Canis lupus familiaris. Set-up: dose 1 mg/kg, route oral. The settings on record: in vivo.
The nature of data set [11]: AUC in beagle dog at 1 mg/kg, po. Type of data set: ADME, organism-based, Canis lupus familiaris. Set-up: dose 1 mg/kg, route oral. Conditions: plasma.
A short description of data set [12]: Half life in beagle dog at 1 mg/kg, po. Type of data set: ADME, organism-based, Canis lupus familiaris. The arrangement: dose 1 mg/kg, route oral. The settings on record: in vivo.
A short description of data set [13]: Oral bioavailability in beagle dog at 1 mg/kg. It is filed as ADME, organism-based, Canis lupus familiaris. The settings on record: in vivo.
Data set [14] is described as follows: AUC in beagle dog at 1 mg/kg, iv. Type of data set: ADME, organism-based, Canis lupus familiaris. Set-up: dose 1 mg/kg, route intravenous. Conditions: plasma.
Data set [15] can be described thus: Half life in beagle dog at 1 mg/kg, iv. It is filed as ADME, organism-based, Canis lupus familiaris. Set-up: dose 1 mg/kg, route intravenous. The settings on record: in vivo.
For the next data set, the system named is COLO 205. Put plainly: Antitumor activity against human COLO205 cells xenografted in mouse assessed as tumor growth inhibition at 3 mg/kg, po qd for 14 days relative to control. Type of data set: functional. Conditions: COLO 205, 336 h, read-out: TGI. Summed up:
(§1)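 Human colorectal Colo-205 xenografts in mice; test agent given by oral gavage at 3.0 mg/kg once daily for 14 days. Tumor growth inhibition scored relative to control, and body weight followed in all animals throughout the study.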
A general note: Xenograft models place foreign cells or tissue in a host animal.

The test system of the next data set is Mus musculus. Put plainly: Toxicity in mouse xenografted with human COLO205 cells assessed as change in body weight at 3 mg/kg, po qd for 14 days. It is filed as organism-based, COLO 205. The arrangement: dose 3 mg/kg, route oral. The settings on record: in vivo, 336 h. Summed up:
as §1

T1 sequence (Q02750 whole entry): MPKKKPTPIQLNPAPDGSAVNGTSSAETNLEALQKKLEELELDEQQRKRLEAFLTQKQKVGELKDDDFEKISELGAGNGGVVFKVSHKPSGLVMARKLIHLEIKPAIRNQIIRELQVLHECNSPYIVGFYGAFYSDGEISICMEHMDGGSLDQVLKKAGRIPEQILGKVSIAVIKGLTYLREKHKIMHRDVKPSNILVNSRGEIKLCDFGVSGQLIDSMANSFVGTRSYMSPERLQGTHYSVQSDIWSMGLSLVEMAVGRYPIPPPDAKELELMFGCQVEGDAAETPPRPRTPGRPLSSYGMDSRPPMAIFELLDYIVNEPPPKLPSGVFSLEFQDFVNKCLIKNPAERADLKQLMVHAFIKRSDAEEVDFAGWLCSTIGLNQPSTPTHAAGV

A word on the IC50: it is the midpoint of a concentration-inhibition curve. `O=C(NC[C@H](O)CO)c1ncncc1Nc1ccccc1F`: the half-maximal inhibitory concentration (IC50) in data set [1] is above 1000 nM.
For the molecule `Cn1c(=O)c(F)c(Nc2ccc(I)cc2F)c2c(=O)n(C[C@@H](O)CO)cnc21` [TAK-733], the figures for the half-inhibitory concentration (IC50) in data set [1] and in data set [2] were 1.79 nM and 6.92 nM, respectively.
Broadly, the Cmax is the peak of the concentration-time curve. What is called AUC is concentration integrated over time. High values mean high exposure, low ones low exposure. Broadly, the half-life is how long it takes for the measured level to halve. Higher therefore signals slow loss. One may read the bioavailability as the share of a dose that reaches the circulation, judged against a reference dose that is usually intravenous. In the case of `O=c1c2c(Nc3ccc(I)cc3F)cncc2cnn1C[C@H](O)CO`, in data set [3], the fraction unbound is 0.033. The microsomal CLint in data set [4] was 2.38 µL/min/mg; in [5], 1.25 µL/min/mg. In addition, in data set [6], the “inhibition (INH)” value is listed as “Not Active”. The maximum concentration (Cmax) in [7] worked out at 1080 ng/mL; in data set [10] it was 117 ng/mL. In addition, the AUC stood at 4890 ng·h/mL in [8], 510 ng·h/mL in data set [11] and 1190 ng·h/mL in data set [14]. In addition, the half-life in data set [9] was 5.56 h; in [12] it was 4.88 h; in [15], 3.11 h. The same molecule displayed a bioavailability in [13] of 43%. The inhibition in vivo at 3 mg/kg in the data set with COLO 205 was determined as 59.5%. In addition, the Activity entry in the data set on Mus musculus is “Non-toxic”.
